Data on 13 compounds can be found in ChEMBL document CHEMBL1144182, “Antimicrobial and cytotoxic arylazoenamines. Part III: antiviral activity of selected classes of arylazoenamines” (Bioorg Med Chem, 2008).

Active and inactive are the calls of the source. The rule behind the calls is not given here.

For one series, the system named is Coxsackievirus B2. In words: Antiviral activity against CVB2 infected in Vero76 cells assessed as reduction in virus plaque formation after 4 days by MTT assay. The format is functional, organism-based. Particulars: Enterovirus B, Vero 76, 96 h.
For series [1], the system named is Bovine viral diarrhea virus 1. In words: Antiviral activity against BVDV infected in MDBK cells assessed as protection against virus-induced cytopathogenicity after 4 days by MTT assay. The note with it: Bovine viral diarrhea virus isolates and strains, 96 h. It is filed as functional, organism-based. A digest of the protocol: (§1)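 MDBK (BVDV) or BHK-21 (YFV) cells were seeded at 3 × 10^4 or 5 × 10^4 cells/well respectively and grown overnight to confluent monolayers at 37 °C in 5% CO2. Monolayers were infected at m.o.i. 0.01 in serum-free medium. After 1 h, MEM Earle's with 1% FCS was added, with or without serial compound dilutions. After 3–4 days at 37 °C, viability was read by MTT. EC50 was taken as 50% protection from virus-induced cytopathogenicity.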

In series [2] the test system is Respiratory syncytial virus. In words: Antiviral activity against RSV infected in Vero76 cells assessed as reduction in virus plaque formation after 4 days by MTT assay. It is filed as functional, organism-based. Particulars: human respiratory syncytial virus, Vero 76, 96 h.
The next series relates to Poliovirus 1. In words: Antiviral activity against Sb1 virus infected in Vero76 cells assessed as reduction in virus plaque formation after 4 days by MTT assay. It is filed as functional, organism-based. Particulars: Enterovirus C, Sabin, Vero 76, 96 h.
The nature of series [3]: Cytotoxicity against mock-infected human MT4 cells assessed as reduction in cell viability after 96 hrs by MTT assay. It is filed as cell-based. A digest of the protocol:
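Exponentially growing MT-4 cells seeded at 1 × 10^5 cells/mL in RPMI-1640 with 10% FCS, penicillin and streptomycin, with or without serial compound dilutions. Incubated at 37 °C, 5% CO2; viability read by MTT after 96 h. CC50 is the concentration reducing mock-infected cell viability by 50%.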

Series [4] concerns Human immunodeficiency virus 1. Nature of the series: Antiviral activity against HIV1 infected in MT4 cells assessed as virus-induced cytopathogenicity after 4 days. It is filed as functional, organism-based.
Series [5] in a line: Cytotoxicity against mock-infected BHK cells assessed as reduction in cell viability after 96 hrs by MTT assay. The format is cell-based, Mesocricetus auratus. The note with it: hamster. In outline: (§2)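 Cytotoxicity run in parallel with the antiviral assays. MDBK seeded at 6 × 10^5 and BHK at 1 × 10^6 cells/mL in maintenance medium with or without serial compound dilutions. Incubated 48–96 h at 37 °C, 5% CO2, then viability read by MTT. CC50 is the concentration reducing mock-infected cell viability by 50%.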

A further series relates to Vaccinia virus. In words: Antiviral activity against VV infected in Vero76 cells assessed as reduction in virus plaque formation after 4 days by MTT assay. The format is functional, organism-based. The note with it: Orthopoxvirus vaccinia; Vero 76.
The nature of series [6]: Cytotoxicity against mock-infected MDBK cells assessed as reduction in cell viability after 96 hrs by MTT assay. It is filed as cell-based, Bos taurus. The note with it: cattle. A digest of the protocol: as §2
For another series, the system named is Yellow fever virus. Nature of the series: Antiviral activity against YFV infected in BHK21 cells assessed as protection against virus-induced cytopathogenicity after 4 days by MTT assay. It is filed as functional, organism-based. The note with it: BHK-21, 96 h. A digest of the protocol:
as §1

Series [7] has as its system Vesicular stomatitis virus. In words: Antiviral activity against VSV infected in Vero76 cells assessed as reduction in virus plaque formation after 4 days by MTT assay. The format is functional, organism-based. The note with it: Vero 76.
Series [8] in a line: Cytotoxicity against mock-infected african green monkey Vero76 cells assessed as reduction in cell viability after 96 hrs by MTT assay. It is filed as cell-based, Vero. Particulars: chlorocebus sabaeus.

`CN1CCC/C1=C\N=N\c1c(F)c(F)c(F)c(F)c1F`: the EC50 with Coxsackievirus B2 was above 100 µM; in [1] it was above 100 µM; in series [2] it was 75 µM; with Poliovirus 1, above 100 µM; in the series on Yellow fever virus it was above 100 µM. In addition, the CC50 at 96 h was 8 µM in [3], above 100 µM in series [5], above 100 µM in series [6] and above 100 µM in series [8]. Also, the outcome (in series [4]; in the series with Vaccinia virus; in series [7]) was inactive.
Consider `CN1CCC/C1=C\N=N\c1cccc(Br)c1`, for which the EC50 in the series on Coxsackievirus B2 was 16 µM; in [1], 9 µM; in series [2], above 80 µM; with Poliovirus 1 it was above 80 µM; with Yellow fever virus it was 7 µM. Besides, the half-maximal cytotoxic concentration (CC50) at 96 h amounted to 55 µM in series [3], 41 µM in series [5], 52 µM in series [6] and 80 µM in series [8]. Also, the result (in series [4]; in the series on Vaccinia virus; in [7]) was inactive.
For the compound `CN1C=C(/N=N/c2ccccc2)CCC1`, the EC50 in the series with Coxsackievirus B2 was above 100 µM; in series [1], above 100 µM; in series [2], 75 µM; in the series on Poliovirus 1, above 100 µM; with Yellow fever virus, above 100 µM. The CC50 at 96 h in series [3] was above 100 µM; in [5], above 100 µM; in series [6], above 100 µM; in series [8] it was at least 100 µM. In addition, the result (in series [4]; with Vaccinia virus; in [7]) was inactive.
Take `FC(F)(F)c1cc(/N=N/C2=CN(Cc3ccccc3)CCC2)ccc1Cl`: the EC50 was 4 µM with Coxsackievirus B2; at least 28 µM in [1]; above 48 µM in series [2]; above 48 µM with Poliovirus 1; 22 µM with Yellow fever virus. For the same compound, the CC50 at 96 h worked out at 43 µM in [3], 32 µM in [5], 28 µM in [6] and 48 µM in series [8]. Moreover, the outcome (in series [4]; with Vaccinia virus; in series [7]) was inactive.
In the case of `CN1C=C(/N=N/c2cccc([N+](=O)[O-])c2)CCC1`, the EC50 was above 100 µM in the series on Coxsackievirus B2; 0.8 µM in series [1]; above 100 µM in [2]; above 100 µM with Poliovirus 1; above 95 µM in the series on Yellow fever virus. The CC50 at 96 h is above 100 µM in series [3], 95 µM in [5], above 100 µM in series [6] and above 100 µM in [8]. Moreover, the outcome (in series [4]; with Vaccinia virus; in [7]) was inactive.
As to `O=[N+]([O-])c1cccc(/N=N\C2=C3CCCN3CCC2)c1`, the EC50 is 54 µM in the series on Coxsackievirus B2; above 68 µM in series [1]; above 100 µM in [2]; 60 µM in the series with Poliovirus 1; above 95 µM with Yellow fever virus. Besides, the CC50 at 96 h in [3] is above 100 µM; in [5], 95 µM; in series [6] it was 68 µM; in series [8], above 100 µM. Further, the outcome (in series [4]; in the series with Vaccinia virus; in series [7]) was inactive.
Consider `Clc1ccccc1/N=N\C1=C2CCCCN2CCC1`, for which the EC50 in the series with Coxsackievirus B2 is 32 µM; in series [1], above 100 µM; in series [2] it was 60 µM; in the series on Poliovirus 1 it was above 100 µM; with Yellow fever virus, above 93 µM. Also, the CC50 at 96 h is 78 µM in series [3], 93 µM in series [5], above 100 µM in series [6] and above 100 µM in series [8]. Also, the outcome (in series [4]; in the series with Vaccinia virus; in [7]) was inactive.
As to `CN1CCC/C1=C\N=N\c1cc(C(F)(F)F)cc(C(F)(F)F)c1`, the EC50 in the series on Coxsackievirus B2 is above 93 µM; in series [1] it was above 36 µM; in series [2], above 93 µM; in the series on Poliovirus 1 it was above 93 µM; with Yellow fever virus, above 48 µM. Also, the CC50 at 96 h in series [3] amounted to 2 µM; in series [5], 48 µM; in [6], 36 µM; in [8], 93 µM. For the same compound, the result (in series [4]; with Vaccinia virus; in [7]) was inactive.
With `Clc1cccc(N2CCN(/C=C/N=N/c3ccccc3)CC2)c1`, the EC50 was above 11 µM in the series on Coxsackievirus B2; above 7 µM in series [1]; 5 µM in [2]; above 11 µM with Poliovirus 1; 10 µM in the series on Yellow fever virus. The CC50 at 96 h was found to be 19 µM in series [3], 47 µM in series [5], 7 µM in series [6] and 11 µM in [8]. Besides, the outcome (in series [4]; with Vaccinia virus; in series [7]) was inactive.
`Fc1ccc(/N=N\C2=C3CCCCN3CCC2)cc1C(F)(F)F`: the EC50 in the series on Coxsackievirus B2 is 45 µM; in series [1], above 100 µM; in [2], above 100 µM; in the series with Poliovirus 1, above 100 µM; in the series with Yellow fever virus it was above 60 µM. Also, the cytotoxic concentration (CC50) at 96 h is 3 µM in [3], 60 µM in [5], above 100 µM in series [6] and above 100 µM in series [8]. The outcome (in series [4]; with Vaccinia virus; in [7]) was inactive.
With `Clc1ccc(/N=N\C2=C3CCCCN3CCC2)cc1Cl`, the EC50 in the series on Coxsackievirus B2 was 38 µM; in series [1], above 30 µM; in series [2], above 100 µM; in the series with Poliovirus 1, above 100 µM; in the series with Yellow fever virus it was above 54 µM. For the same compound, the CC50 at 96 h in [3] is 35 µM; in series [5], 54 µM; in series [6] it was 30 µM; in series [8], above 100 µM. For the same compound, the outcome (in [4]; with Vaccinia virus; in [7]) was inactive.
Turning to `C(=C\N1CCN(c2ccccn2)CC1)/N=N/c1ccccc1`, the half-maximal effective concentration (EC50) in the series with Coxsackievirus B2 is 6 µM; in series [1] it was above 100 µM; in [2], 7 µM; with Poliovirus 1, above 22 µM; in the series on Yellow fever virus it was above 75 µM. Also, the CC50 at 96 h in series [3] is 19 µM; in [5] it was 75 µM; in series [6], at least 100 µM; in series [8] it was 22 µM. Besides, the result (in [4]; in the series with Vaccinia virus; in [7]) was inactive.
Consider `c1ccc2c(N=NC3=C4CCCN4CCC3)nncc2c1`, for which the EC50 with Coxsackievirus B2 was above 100 µM; in [1], above 100 µM; in series [2] it was 7 µM; in the series on Poliovirus 1, above 100 µM; in the series with Yellow fever virus it was above 100 µM. Further, the cytotoxic concentration (CC50) at 96 h is 52 µM in series [3], above 100 µM in series [5], above 100 µM in series [6] and above 100 µM in series [8]. Further, the result (in [4]; in the series on Vaccinia virus; in series [7]) was inactive.
